Test results taken from PubChem BioAssay.
The source made the active and inactive calls.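 How the source made its calls, unless noted: active means duplicate-averaged activation above buffer control mean plus 5 SD of those controls; inactive means the rest.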

What was measured:
[1] = nonspecific flux increase, KCNQ1-free cells – parental CHO cells, counter-screen for KCNQ1 potentiator project (AID 493006); details: parental CHO-K1 cells, FluxOR thallium flux, at 10 µM; hits give high values;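 on activation: fluorescence ratio of max minus min over baseline after K+ and Tl+ depolarization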
Procedure, shortened: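 Material: untransfected host CHO-K1 cells with FluxOR thallium dye. Timing: overnight 37 °C plating, 90 min RT dye, 20 min compound. Detection: kinetic FluxOR fluorescence, 10 s baseline, 110 s after stimulus. Read-out basis: max-minus-min fluorescence over baseline, percent of buffer-to-R-L3 span. Replicates: duplicate wells per compound, percent values averaged.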

[2] = target: Potassium voltage-gated channel subfamily KQT member 1 (Homo sapiens) (UniProt P51787); assay: enhancement of KCNQ1 channel thallium flux – FluxOR thallium flux, CHO cells, duplicates, confirmation (AID 493007;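 active means potentiation averaged over duplicate wells exceeding buffer-only control mean by more than 3 SD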;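 on outcome: cells depolarized by a potassium plus thallium sulfate stimulus after compound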); details: KCNQ1 cell line, FluxOR thallium flux fluorescence, at 10 µM; hits give high values, % of reference activator effect, buffer zero
Procedure, shortened: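 Test system – KCNQ1-expressing CHO cell line · Incubation – FluxOR dye loading 90 min, compound exposure 20 min, room temperature · Detection – FluxOR Tl+ flux fluorescence, 10 s baseline plus 110 s recording · Controls – buffer-only wells as 0% and R-L3 activator as 100%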

[3] = target: Potassium voltage-gated channel subfamily KQT member 2 (Rattus norvegicus) (UniProt O88943); assay: KCNQ2 thallium flux enhancement – KCNQ2-CHO-K1 cells, selectivity assay for KCNQ1 potentiator project (AID 493009;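 active means mean duplicate potentiation above the buffer control mean plus 5 SD of buffer wells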;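 further: assay conditions were tuned for KCNQ1 rather than KCNQ2 modulators; signal is max minus min fluorescence divided by baseline after thallium stimulus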); details: FluxOR thallium flux fluorescence, at 10 µM; hits give high values, scaled: buffer 0, activator control 100
[4] = target: Potassium voltage-gated channel subfamily KQT member 1 (Homo sapiens) (UniProt P51787); assay: KCNQ1 activators by electrophysiology – IonWorks patch clamp, KCNQ1-CHO cells, orthogonal assay for KCNQ1 potentiator project, confirmation (AID 493184;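 active means current rise at least 3 SD above the untreated control mean in each of two repeat wells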;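 on current potentiation: percent change of the same well's current before compound addition so 0% = no change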); details: automated patch clamp current, at 10 µM; hits give high values
Procedure, shortened: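 Read-out: Percent current increase versus pre-compound level | Assay system: CHO cells carrying KCNQ1 | Measured by: Automated perforated-patch electrophysiology | Medium: External bath solution at pH 7.4 | Dosing: One dose, 10 µM final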

Chain of Potassium voltage-gated channel subfamily KQT member 1 (Homo sapiens) (P51787 whole entry, looked up): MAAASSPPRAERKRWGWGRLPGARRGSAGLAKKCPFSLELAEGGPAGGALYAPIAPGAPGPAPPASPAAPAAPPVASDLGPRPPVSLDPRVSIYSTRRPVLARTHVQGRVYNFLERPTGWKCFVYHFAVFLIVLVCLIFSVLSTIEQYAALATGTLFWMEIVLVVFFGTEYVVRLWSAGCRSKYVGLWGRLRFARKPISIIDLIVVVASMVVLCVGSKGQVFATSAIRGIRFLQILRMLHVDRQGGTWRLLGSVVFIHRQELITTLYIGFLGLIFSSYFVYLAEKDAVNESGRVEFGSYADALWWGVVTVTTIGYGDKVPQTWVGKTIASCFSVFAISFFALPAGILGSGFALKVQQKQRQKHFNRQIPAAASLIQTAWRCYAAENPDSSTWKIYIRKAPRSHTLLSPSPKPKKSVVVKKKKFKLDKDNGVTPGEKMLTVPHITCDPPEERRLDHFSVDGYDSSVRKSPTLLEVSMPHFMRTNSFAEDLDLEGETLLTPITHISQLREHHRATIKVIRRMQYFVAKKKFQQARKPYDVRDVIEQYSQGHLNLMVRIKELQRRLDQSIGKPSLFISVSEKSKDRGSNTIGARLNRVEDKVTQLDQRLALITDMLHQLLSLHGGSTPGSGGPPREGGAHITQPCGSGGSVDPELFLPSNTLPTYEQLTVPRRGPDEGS
Chain of Potassium voltage-gated channel subfamily KQT member 2 (Rattus norvegicus) (O88943 whole entry, looked up): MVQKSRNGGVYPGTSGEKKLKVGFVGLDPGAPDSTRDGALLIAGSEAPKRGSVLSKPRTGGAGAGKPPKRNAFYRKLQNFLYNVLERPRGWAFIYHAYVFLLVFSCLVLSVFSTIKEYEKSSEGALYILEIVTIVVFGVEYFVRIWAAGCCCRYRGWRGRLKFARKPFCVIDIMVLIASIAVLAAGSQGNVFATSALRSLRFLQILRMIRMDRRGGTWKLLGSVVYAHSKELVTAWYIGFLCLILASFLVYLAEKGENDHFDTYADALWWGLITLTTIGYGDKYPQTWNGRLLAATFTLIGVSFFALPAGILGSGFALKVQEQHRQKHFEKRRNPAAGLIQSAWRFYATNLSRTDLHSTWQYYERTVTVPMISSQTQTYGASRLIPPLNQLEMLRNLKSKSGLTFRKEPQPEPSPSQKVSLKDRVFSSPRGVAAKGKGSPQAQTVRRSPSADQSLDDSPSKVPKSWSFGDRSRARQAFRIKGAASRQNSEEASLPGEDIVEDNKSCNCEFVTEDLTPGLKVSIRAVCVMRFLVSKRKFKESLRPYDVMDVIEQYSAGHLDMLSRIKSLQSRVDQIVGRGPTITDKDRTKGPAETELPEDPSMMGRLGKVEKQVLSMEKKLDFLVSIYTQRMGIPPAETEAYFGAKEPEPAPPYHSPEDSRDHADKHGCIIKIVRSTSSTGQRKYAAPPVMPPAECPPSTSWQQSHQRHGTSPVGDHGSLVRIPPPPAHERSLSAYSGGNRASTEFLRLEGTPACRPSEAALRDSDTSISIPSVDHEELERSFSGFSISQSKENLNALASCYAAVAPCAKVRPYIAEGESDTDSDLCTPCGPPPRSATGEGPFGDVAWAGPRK

Row | SMILES | outcome [1] | outcome [2] | potentiation [3] | outcome [4] | activation [1] | potentiation [2] | outcome [3] | current potentiation [4]
1 | C/C(=N\Nc1nc2ccccc2[nH]1)c1ccc(Cl)s1 | inactive | inactive | 156% (active) | inactive |  |  |  | 
2 | O=C(NC(=S)N1CCc2ccccc21)c1ccco1 |  |  | 226% (active) | inactive | 198% (active) | 49.5% (active) |  | 
3 | COc1ccc(Cl)cc1NC(=O)CNc1ccc(F)cc1C | inactive | inactive |  | inactive |  |  | inactive | 
4 | CC(C)(C)C(=O)NC1CC2CCCC(C1)N2C(=O)Nc1ccccc1 (stereo not given) | inactive | inactive |  | inactive |  |  | inactive | 
5 | CCC1=NN(C(=O)c2ccc(Br)cc2)C(O)(c2ccccc2)C1 (stereo not given) | inactive | inactive |  | inactive |  |  | inactive | 
6 | N#Cc1ccc(-c2nc3cc(Cl)ccc3c(=O)n2O)cc1 |  |  | 176% (active) | inactive | 189% (active) | 29.5% (active) |  | 
7 | O=C(O)c1c2c(nc3ccccc13)/C(=C/c1cccc([N+](=O)[O-])c1)CCC2 |  |  | 199% (active) | inactive | 172% (active) | 64% (active) |  | 
8 | COc1ccc(NC(=O)Cc2nnc(SCC(=O)c3ccc(F)cc3)n2C)cc1 | inactive | inactive |  | inactive |  |  | inactive | 
9 | COc1cccc(-c2c(NC(=O)c3ccco3)n(-c3ccc(C)cc3)nc(C)c2=O)c1 | inactive | inactive |  | inactive |  |  | inactive | 
10 | COc1ccc(N2CCN(CC(=O)Nc3nc(C)cs3)CC2)cc1 | inactive | inactive |  | inactive |  |  | inactive | 
11 | Cc1cc(C)c(S(=O)(=O)Nc2cccc3nsnc23)c(C)c1 | inactive | inactive |  | inactive |  |  | inactive | 
12 | Cc1ccc(C(=O)Nc2nc(-c3ccccc3)c(-c3ccccc3)o2)cc1 |  |  | 248% (active) | inactive | 201% (active) | 92.5% (active) |  | 
13 | Cc1sc2nc(CN3CCOCC3)[nH]c(=S)c2c1C |  |  | 292% (active) | inactive | 312% (active) | 69.5% (active) |  | 
14 | CC1CN(c2nc(-c3ccc(Br)cc3)nnc2-c2ccccc2)CC(C)N1 (stereo not given) | inactive | inactive |  | inactive |  |  | inactive | 
15 | Cc1ccc(C(C(=O)NC2CCCCC2)N(Cc2cccnc2)C(=O)C2COc3ccccc3O2)o1 (stereo not given) | inactive | inactive |  | inactive |  |  | inactive | 
16 | CCOc1ccc2nc(N3C(=O)/C(=C/c4ccc(Cl)cc4)NC3=S)sc2c1 |  |  | 416% (active) | inactive | 283% (active) | 143% (active) |  | 
17 | O=C(Nc1ccccc1Cl)N1CCN(c2ccccn2)CC1 | inactive | inactive |  | inactive |  |  | inactive | 
18 | COc1ccc(CCN(C)CC(O)COc2c(C)ccc(C)c2C)cc1OC (stereo not given) | inactive | inactive |  | inactive |  |  | inactive | 
19 | Cc1ccc(OCC(=O)NCCCNC(=O)c2ccncc2)cc1C | inactive | inactive |  | inactive |  |  | inactive | 
20 | Cc1ccccc1C(=O)c1c[nH]c(C(=O)N2CCN(c3ccccc3F)CC2)c1 | inactive | inactive |  | inactive |  |  | inactive | 

Row | SMILES | outcome [1] | outcome [2] | potentiation [3] | outcome [4] | activation [1] | potentiation [2] | outcome [3] | current potentiation [4]
21 | CCOc1ccc(-n2cc(-c3ccccc3)c3c(=S)nc[nH]c32)cc1 |  |  | 389% (active) | inactive | 337% (active) | 192% (active) |  | 
22 | CCn1ncc(CN2CCC(C(=O)Nc3cccc(-c4cccc(F)c4)c3)CC2)c1C | inactive | inactive |  | inactive |  |  | inactive | 
23 | COC(=O)c1ccc(NC(=S)NC(=O)c2c(Cl)cnn2C)cc1 |  |  |  | inactive | 142% (active) | 26% (active) | inactive | 
24 | CCOC(=O)c1oc2c(CN3CCCCC3C)c(O)ccc2c(=O)c1-c1ccc(OC)c(OC)c1 (stereo not given) | inactive | inactive |  | inactive |  |  | inactive | 
25 | OCCCCNCc1ccc(OCc2ccc(Cl)cc2Cl)cc1 | inactive |  |  | inactive |  | 23.5% (active) | inactive | 
26 | COC(=O)c1cnn(-c2ccc(Cl)cc2)c1/C=N/NC(N)=S | inactive | inactive |  | inactive |  |  | inactive | 
27 | O=C(COc1ccc2ccccc2c1)NNC(=O)[C@@H]1CCCC[C@@H]1C(=O)O | inactive | inactive |  | inactive |  |  | inactive | 
28 | CC/C(=N\NC(=S)Nc1cccc(C)c1)c1ccccc1 | inactive |  | 216% (active) | inactive |  | 104% (active) |  | 
29 | O=C(CNC(=O)c1sc2ccccc2c1Cl)OCc1ccccc1 | inactive | inactive |  | inactive |  |  | inactive | 
30 | O=C(NNC(=O)c1ccc2ccccc2c1O)c1cccs1 | inactive | inactive |  | inactive |  |  | inactive | 
31 | COc1ccc(CNC(=O)COC(=O)/C=C/c2ccc(Cl)cc2)cc1 | inactive | inactive |  | inactive |  |  | inactive | 
32 | C=CCNc1nnc(SCC(=O)N2CCC(C(N)=O)CC2)s1 | inactive | inactive |  | inactive |  |  | inactive | 
33 | CCOc1ccc(CCNC(=O)CSc2nc3ncc(Cl)cc3[nH]2)cc1OCC | inactive | inactive |  | inactive |  |  | inactive | 
34 | COC(=O)c1sc(NC(=S)NC(=O)c2ccccc2C)nc1C |  |  | 204% (active) | inactive | 187% (active) | 50% (active) |  | 
35 | C=CCn1c(=S)[nH]c2ccc(Br)cc2c1=O |  |  | 200% (active) | inactive | 208% (active) | 51% (active) |  | 
36 | CCOC(=O)CSc1nc(C2CC2)cc(-c2ccc(F)cc2)c1C#N |  |  | 160% (active) | inactive | 166% (active) | 52% (active) |  | 
37 | CC(=O)c1c(-c2ccccc2)c2cc([N+](=O)[O-])ccc2[nH]c1=O | inactive | inactive |  | inactive |  |  | inactive | 
38 | COc1ccc(-c2sc(C(=O)c3ccc(Cl)cc3Cl)cc2CC(=O)O)cc1 | inactive | inactive |  |  |  |  | inactive | 33.9% (active)
39 | COC(=O)C1=C(C)NC(C)=C(C(=O)OC)C1c1ccccc1[N+](=O)[O-] | inactive | inactive |  | inactive |  |  | inactive | 
40 | Cc1cc(S(=O)(=O)N2CCOCC2)ccc1OCC(=O)NCc1ccccn1 | inactive | inactive |  | inactive |  |  | inactive | 

Row | SMILES | outcome [1] | outcome [2] | potentiation [3] | outcome [4] | activation [1] | potentiation [2] | outcome [3] | current potentiation [4]
41 | CCn1c(SCC(N)=O)nc2sc3c(c2c1=O)CCCC3 |  |  | 147% (active) | inactive | 153% (active) | 34% (active) |  | 
42 | COc1cc(CN(C)CC2CCCN(CCc3cccc(C(F)(F)F)c3)C2)ccc1O (stereo not given) | inactive |  |  | inactive |  | 43% (active) | inactive | 
43 | CC(C)CSC1=NSC2=NC(=O)/C(=C\c3ccccc3)C(=N)N12 |  |  | 204% (active) | inactive | 198% (active) | 58% (active) |  | 
44 | Oc1c(Br)cc(Br)cc1C=Nc1ccc2c(c1)OCCO2 |  | inactive |  | inactive | 159% (active) |  | inactive | 
45 | CCN(CC)CC(=O)Nc1ccc2c(c1)Nc1ccccc1CC2 |  |  | 217% (active) | inactive | 234% (active) | 98% (active) |  | 
46 | CCn1c(=S)[nH]c2c(c1=O)C(C)(C)Cc1ccccc1-2 |  | inactive |  | inactive | 150% (active) |  | inactive | 
47 | S=c1nc(Cc2ccccc2)[nH]c2ccccc12 |  |  | 415% (active) | inactive | 280% (active) | 110% (active) |  | 
48 | CC(C)(C)c1cc(C(=O)NNC(=O)c2ccc(Cl)cc2)no1 |  |  | 257% (active) | inactive | 200% (active) | 86.5% (active) |  | 
49 | COc1cccc(-c2nnc(Nc3nc4c(F)cccc4s3)o2)c1 |  |  | 280% (active) | inactive | 278% (active) | 91.5% (active) |  | 
50 | COC(=O)c1sc(-c2ccc(C(C)(C)C)cc2)cc1NC(=O)/C=C/C(=O)O |  |  | 320% (active) |  | 427% (active) | 130% (active) |  | 20.6% (active)
51 | CCCCCc1ccc(C(=O)CCCC)c(=S)[nH]1 |  |  | 300% (active) | inactive | 277% (active) | 154% (active) |  | 
52 | Cc1ccc2cc(CN(C(=O)c3ccco3)c3ccccc3C)c(=O)[nH]c2c1 | inactive | inactive |  | inactive |  |  | inactive | 
53 | CCCCOC(=O)c1cc(C)nc2ccc(Br)cc12 |  |  | 320% (active) | inactive | 306% (active) | 172% (active) |  | 
54 | O=C(NC(=S)N1CCN(c2ccccc2)CC1)c1c(F)cccc1F | inactive | inactive |  | inactive |  |  | inactive | 
55 | Cc1nn(-c2ccccc2)nc1C(=O)NNC(=O)c1cccc2ccccc12 | inactive |  | 182% (active) | inactive |  | 53% (active) |  | 
56 | COc1ccc(/C=N/NC(=O)c2[nH]nc3c2CCc2ccccc2-3)cc1OC |  |  | 228% (active) | inactive | 240% (active) | 85% (active) |  | 
57 | C/C(=N\NC(=S)Nc1ccc(C)cc1)c1cc2ccccc2o1 | inactive |  | 169% (active) | inactive |  | 97% (active) |  | 
58 | CCCn1c(NC(=O)CN2C(=O)NC3(CCCC3)C2=O)nc2ccccc21 | inactive | inactive |  | inactive |  |  | inactive | 
59 | CC(Oc1ccc(Cl)cc1Cl)C(=O)NC(=S)N1CCc2ccccc21 (stereo not given) |  |  | 172% (active) | inactive | 151% (active) | 120% (active) |  | 
60 | Cc1ccccc1C([O-])=Nc1ccc[n+](-c2nc3ccccc3nc2NS(=O)(=O)c2ccccc2)c1 | inactive | inactive |  | inactive |  |  | inactive | 
